Source: ChEMBL document CHEMBL4725280, “Structural studies of triazole inhibitors with promising inhibitor effects against antibiotic resistance metallo-β-lactamases” (Bioorg Med Chem, 2020)
In brackets after ≈: the same amount, converted by molar mass. Activity calls are given as the source filed them. No cut-off for these calls is given here.

Tests used:
[1] = target: Beta-lactamase VIM-2 (Pseudomonas aeruginosa) (UniProt Q9K2N0); assay: Synergistic Inhibition of beta lactamase VIM-2 in Pseudomonas aeruginosa K34-7 assessed colony formation by visual inspection in presence of 50 microM 2,5-Dichloro-N-((4-((cyclohexylamino)methyl)-1H-1,2,3-triazol-5-yl)methyl)benzenesulfonamide incubated for 20 hrs by two-fold dilution method
Summary of the method: (§1)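 Broth microdilution in Mueller Hinton broth against clinical isolates (P. aeruginosa VIM-2, K. pneumoniae NDM-1, E. coli VIM-29). Meropenem 2-fold series 256–0.0625 µg/mL, with inhibitor at 50 or 125 µM final; 5% DMSO control. Inoculum from 0.5 McFarland suspension in 0.85% NaCl diluted in MH broth, CFU checked on MH agar. 37 °C for 20 h; MIC read visually.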

[2] = target: Metallo-beta-lactamase type 2 (Klebsiella pneumoniae) (UniProt C7C422); assay: Synergistic Inhibition of beta lactamase NDM1 in Klebsiella pneumoniae K66-45 assessed colony formation by visual inspection in presence of 50 microM 2,5-Dichloro-N-((4-((cyclohexylamino)methyl)-1H-1,2,3-triazol-5-yl)methyl)benzenesulfonamide incubated for 20 hrs by two-fold dilution method; summary of the method: as §1
Chain of Metallo-beta-lactamase type 2 (Klebsiella pneumoniae) (C7C422 whole entry): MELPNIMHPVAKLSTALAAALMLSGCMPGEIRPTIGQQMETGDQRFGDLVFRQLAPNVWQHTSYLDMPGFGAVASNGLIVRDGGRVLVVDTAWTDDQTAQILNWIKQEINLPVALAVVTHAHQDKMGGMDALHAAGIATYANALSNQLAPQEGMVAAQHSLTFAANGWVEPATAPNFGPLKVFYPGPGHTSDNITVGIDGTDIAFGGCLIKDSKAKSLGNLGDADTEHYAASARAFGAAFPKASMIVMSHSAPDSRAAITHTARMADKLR

Escherichia coli [3] = assay: Synergistic Inhibition of beta lactamase VIM-29 in Escherichia coli 50639799 assessed colony formation by visual inspection in presence of 50 microM 2,5-Dichloro-N-((4-((cyclohexylamino)methyl)-1H-1,2,3-triazol-5-yl)methyl)benzenesulfonamide incubated for 20 hrs by two-fold dilution method; summary of the method: as §1
[4] = target: Beta-lactamase VIM-2 (Pseudomonas aeruginosa) (UniProt Q9K2N0); assay: Inhibition of beta lactamase VIM-2 in Pseudomonas aeruginosa K34-7 assessed colony formation by visual inspection incubated for 20 hrs by two-fold dilution method; summary of the method: as §1
[5] = target: Metallo-beta-lactamase type 2 (Klebsiella pneumoniae) (UniProt C7C422); assay: Inhibition of beta lactamase NDM1 in Klebsiella pneumoniae K66-45 assessed colony formation by visual inspection incubated for 20 hrs by two-fold dilution method; summary of the method: as §1
Escherichia coli [6] = assay: Inhibition of beta lactamase VIM-29 in Escherichia coli 50639799 assessed colony formation by visual inspection incubated for 20 hrs by two-fold dilution method; summary of the method: as §1
[7] = target: Beta-lactamase VIM-2 (Pseudomonas aeruginosa) (UniProt Q9K2N0); assay: Synergistic Inhibition of beta lactamase VIM-2 in Pseudomonas aeruginosa K34-7 assessed colony formation by visual inspection in presence of 50 microM (5-((4-iodophenylsulfonamido)methyl)-1H-1,2,3-triazol-4-yl)methyl acetate incubated for 20 hrs by two-fold dilution method; summary of the method: as §1
[8] = target: Metallo-beta-lactamase type 2 (Klebsiella pneumoniae) (UniProt C7C422); assay: Synergistic Inhibition of beta lactamase NDM1 in Klebsiella pneumoniae K66-45 assessed colony formation by visual inspection in presence of 125 microM N-((4-((cyclohexylamino)methyl)-1H-1,2,3-triazol-5-yl)methyl)-4-iodobenzenesulfonamide incubated for 20 hrs by two-fold dilution method; summary of the method: as §1
[9] = target: Beta-lactamase VIM-2 (Pseudomonas aeruginosa) (UniProt Q9K2N0); assay: Synergistic Inhibition of beta lactamase VIM-2 in Pseudomonas aeruginosa K34-7 assessed colony formation by visual inspection in presence of 125 microM N-((4-((cyclohexylamino)methyl)-1H-1,2,3-triazol-5-yl)methyl)-4-iodobenzenesulfonamide incubated for 20 hrs by two-fold dilution method; summary of the method: as §1
[10] = target: Metallo-beta-lactamase type 2 (Klebsiella pneumoniae) (UniProt C7C422); assay: Synergistic Inhibition of beta lactamase NDM1 in Klebsiella pneumoniae K66-45 assessed colony formation by visual inspection in presence of 125 microM N-((4-((adamantylamino)methyl)-1H-1,2,3-triazol-5-yl)methyl)-4-iodobenzenesulfonamide incubated for 20 hrs by two-fold dilution method; summary of the method: as §1
[11] = target: Beta-lactamase VIM-2 (Pseudomonas aeruginosa) (UniProt Q9K2N0); assay: Synergistic Inhibition of beta lactamase VIM-2 in Pseudomonas aeruginosa K34-7 assessed colony formation by visual inspection in presence of 125 microM N-((4-((adamantylamino)methyl)-1H-1,2,3-triazol-5-yl)methyl)-4-iodobenzenesulfonamide incubated for 20 hrs by two-fold dilution method; summary of the method: as §1
[12] = target: Metallo-beta-lactamase type 2 (Klebsiella pneumoniae) (UniProt C7C422); assay: Synergistic Inhibition of beta lactamase NDM1 in Klebsiella pneumoniae K66-45 assessed colony formation by visual inspection in presence of 50 microM (5-((4-iodophenylsulfonamido)methyl)-1H-1,2,3-triazol-4-yl)methyl acetate incubated for 20 hrs by two-fold dilution method; summary of the method: as §1
Escherichia coli [13] = assay: Synergistic Inhibition of beta lactamase VIM-29 in Escherichia coli 50639799 assessed colony formation by visual inspection in presence of 50 microM (5-((4-iodophenylsulfonamido)methyl)-1H-1,2,3-triazol-4-yl)methyl acetate incubated for 20 hrs by two-fold dilution method; summary of the method: as §1
Beta-lactamase VIM-2 = Beta-lactamase VIM-2 (Pseudomonas aeruginosa, UniProt Q9K2N0); assay: Inhibition of beta lactamase VIM-2 in Pseudomonas aeruginosa 3015473 in presence of nitrocefin as reporter substrate measured after 5 mins by microplate spectrophotometry analysis
Summary of the method: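 Purified VIM-2 at 1 nM in 50 mM HEPES pH 7.2 with 100 µM ZnCl2 and 400 µg/ml BSA, preincubated with inhibitor (sixteen concentrations, 0–250 µM) for 5 min at 25 °C. Then 100 µM nitrocefin was added and absorbance was followed at 482 nm. Points were run in triplicate, and IC50 was taken from initial velocities by log[inhibitor]–response fitting.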

GIM-1 protein = GIM-1 protein (Pseudomonas aeruginosa, UniProt Q704V1); assay: Inhibition of beta lactamase GIM-1 in Pseudomonas aeruginosa in presence of nitrocefin as reporter substrate measured after 5 mins by microplate spectrophotometry analysis
Chain of GIM-1 protein (Q704V1 whole entry): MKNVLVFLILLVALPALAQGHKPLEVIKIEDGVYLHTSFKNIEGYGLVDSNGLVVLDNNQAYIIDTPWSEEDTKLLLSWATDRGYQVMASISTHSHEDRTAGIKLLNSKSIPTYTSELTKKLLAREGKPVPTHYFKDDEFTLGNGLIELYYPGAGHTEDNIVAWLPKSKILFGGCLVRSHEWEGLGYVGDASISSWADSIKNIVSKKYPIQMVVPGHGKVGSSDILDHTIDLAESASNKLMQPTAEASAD
Summary of the method: (§2)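 Purified recombinant enzyme (1 nM GIM-1 or NDM-1) in 50 mM HEPES pH 7.2, 100 µM ZnCl2, 400 µg/ml BSA, preincubated with inhibitor at 16 concentrations (0–250 µM) for 5 min at 25 °C. Reporter substrate added at 100 µM: nitrocefin for GIM-1 (A482), imipenem for NDM-1 (A300). Triplicates; IC50 from initial velocities by log[inhibitor]–response fit.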

[14] = Inhibition of beta lactamase NDM1 in Klebsiella pneumoniae in presence of imipenem as reporter substrate measured after 5 mins by microplate spectrophotometry analysis; summary of the method: as §2
[15] = target: Beta-lactamase VIM-2 (Pseudomonas aeruginosa) (UniProt Q9K2N0); assay: (§3) Inhibition of Pseudomonas aeruginosa 3015473 beta lactamase VIM-2 transfected in negative Escherichia coli SNO3 cells assessed as substrate hydrolysis using nitrocefin as substrate at 250 uM incubated for 20 mins measured every 1 mins for 3 hrs by cell-based microplate spectrophotometry analysis relative to control
Summary of the method: (§4)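 E. coli SNO3 (β-lactamase-negative) carrying pET26b(+) with blaVIM-2, blaGIM-1 or blaNDM-1; overnight culture adjusted to OD600 1 in LB, inhibitor 250 µM final, IPTG 0.8 mM final, 37 °C 20 min with shaking to induce. Nitrocefin added (1.6 mM final, in 50 mM HEPES pH 7.2, 100 µM ZnCl2), A482 read each minute for 3 h; duplicates.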

[16] = target: GIM-1 protein (Pseudomonas aeruginosa) (UniProt Q704V1); assay: as §3, with “aeruginosa” for “aeruginosa 3015473”, “GIM-1” for “VIM-2”; summary of the method: as §4
Chain of GIM-1 protein (Pseudomonas aeruginosa) (Q704V1 as listed by the source): as the sequence (Q704V1 whole entry) above

Klebsiella pneumoniae = assay: as §3, with “Klebsiella pneumonia” for “Pseudomonas aeruginosa 3015473”, “NDM1” for “VIM-2”; summary of the method: as §4

In the case of `C[C@@H](O)[C@H]1C(=O)N2C(C(=O)O)=C(S[C@@H]3CN[C@H](C(=O)N(C)C)C3)[C@H](C)[C@H]12`, the MIC [1] is reported as 8 µg/mL, the MIC [2] is reported as 32 µg/mL and the MIC (Escherichia coli [3]) is reported as 16 µg/mL. The MIC [4] was 64 µg/mL (≈ 167 µM), the MIC [5] was 32 µg/mL (≈ 83.4 µM) and the MIC (Escherichia coli [6]) was 16 µg/mL (≈ 41.7 µM). The MIC [7] was 1 µg/mL, the MIC [8] was 64 µg/mL and the MIC [9] was 8 µg/mL. The MIC [10] was 32 µg/mL, the MIC [11] was 16 µg/mL and the MIC [12] was 64 µg/mL. For the same compound, the MIC (Escherichia coli [13]) was 1 µg/mL.

`CC(=O)OCc1nn[nH]c1CNS(=O)(=O)c1ccc(I)cc1` showed an IC50 (Beta-lactamase VIM-2; read-out: IC50) of 23000 nM, an IC50 (GIM-1 protein; read-out: IC50) of 48 µM and an IC50 ([14]; read-out: IC50) of 231 µM.

For `O=S(=O)(NCc1[nH]nnc1CNC1CCCCC1)c1cc(Cl)ccc1Cl`, the IC50 (Beta-lactamase VIM-2; read-out: IC50) was 230 nM, the IC50 (GIM-1 protein) was “Not Active” and the IC50 ([14]; read-out: IC50) was 98 µM. The inhibition [15] was 94%, the inhibition [16] was 7% and the inhibition (Klebsiella pneumoniae) was “inactive”.

Work on `Cc1ccc(S(=O)(=O)NCc2[nH]nnc2CNC23CC4CC(CC(C4)C2)C3)cc1` yielded an IC50 (Beta-lactamase VIM-2; read-out: IC50) of 2300 nM, an IC50 (GIM-1 protein; read-out: IC50) of 83 µM and an inhibition [15] of 84%. The inhibition [16] was “inactive” and the inhibition (Klebsiella pneumoniae) was “inactive”.

In the case of `Cc1ccc(S(=O)(=O)NCc2[nH]nnc2CNC2CCCCC2)cc1`, the IC50 (Beta-lactamase VIM-2; read-out: IC50) is reported as 1500 nM, the IC50 (GIM-1 protein) is reported as “Not Active” and the IC50 ([14]; read-out: IC50) is reported as 144 µM. The inhibition [15] was 82%, the inhibition [16] was 2.3% and the inhibition (Klebsiella pneumoniae) was “inactive”.

For `O=S(=O)(NCc1[nH]nnc1CNC12CC3CC(CC(C3)C1)C2)c1cc(Cl)ccc1Cl`, the IC50 (Beta-lactamase VIM-2; read-out: IC50) was 120 nM, the IC50 (GIM-1 protein) was “Nd(Insoluble)” and the inhibition [15] was “inactive”. For the same compound, the inhibition [16] was 21% and the inhibition (Klebsiella pneumoniae) was “inactive”.

With `O=S(=O)(NCc1[nH]nnc1CNCc1ccccc1)c1ccc(I)cc1` the IC50 (Beta-lactamase VIM-2) was “Nd(Insoluble)”.

With `COc1ccc(CSCc2nn[nH]c2CNS(=O)(=O)c2ccc(I)cc2)cc1` the IC50 (Beta-lactamase VIM-2; read-out: IC50) was 21000 nM, the IC50 (GIM-1 protein; read-out: IC50) was 227 µM and the inhibition [15] was 45%. It also gave an inhibition [16] of 33% and an inhibition (Klebsiella pneumoniae) of 34%.

With `NCc1nn[nH]c1CNS(=O)(=O)c1ccccc1` the IC50 (Beta-lactamase VIM-2; read-out: IC50) was 23000 nM, the IC50 (GIM-1 protein) was “Not Active” and the IC50 [14] was “Not Active”. For the same compound, the inhibition [15] was 29%, the inhibition [16] was “inactive” and the inhibition (Klebsiella pneumoniae) was “inactive”.

For `CC(C)OCc1nn[nH]c1CNS(=O)(=O)c1ccc(I)cc1`, the IC50 (Beta-lactamase VIM-2; read-out: IC50) was 530 nM, the IC50 (GIM-1 protein; read-out: IC50) was 193 µM and the IC50 [14] was “Not Active”. For the same compound, the inhibition [15] was 85%, the inhibition [16] was 11% and the inhibition (Klebsiella pneumoniae) was “inactive”.

Work on `O=S(=O)(NCc1[nH]nnc1CNC12CC3CC(CC(C3)C1)C2)c1ccc(I)cc1` yielded an IC50 (Beta-lactamase VIM-2; read-out: IC50) of 160 nM, an IC50 (GIM-1 protein; read-out: IC50) of 18 µM and an inhibition [15] of 96%. It also gave an inhibition [16] of 22% and an inhibition (Klebsiella pneumoniae) of 17%.

For `COCc1nn[nH]c1CNS(=O)(=O)c1ccc(I)cc1`, the IC50 (Beta-lactamase VIM-2; read-out: IC50) was 15000 nM, the IC50 (GIM-1 protein; read-out: IC50) was 169 µM and the IC50 [14] was “Not Active”. For the same compound, the inhibition [15] was 51%, the inhibition [16] was 11% and the inhibition (Klebsiella pneumoniae) was “inactive”.

Compound `O=S(=O)(NCc1[nH]nnc1CNC1CCCCC1)c1ccc(I)cc1` has an IC50 (Beta-lactamase VIM-2; read-out: IC50) of 67 nM, an IC50 (GIM-1 protein; read-out: IC50) of 69 µM and an IC50 ([14]; read-out: IC50) of 148 µM. The inhibition [15] was 95%, the inhibition [16] was 3% and the inhibition (Klebsiella pneumoniae) was “inactive”.

In the case of `Cc1ccc(S(=O)(=O)NCc2[nH]nnc2COC(C)(C)C)cc1`, the IC50 (Beta-lactamase VIM-2; read-out: IC50) is reported as 7200 nM, the IC50 (GIM-1 protein; read-out: IC50) is reported as 128 µM and the IC50 ([14]; read-out: IC50) is reported as 142 µM. For the same compound, the inhibition [15] was 60%, the inhibition [16] was 4.5% and the inhibition (Klebsiella pneumoniae) was “inactive”.

With `O=S(=O)(NCc1[nH]nnc1CNC(c1ccccc1)(c1ccccc1)c1ccccc1)c1ccc(I)cc1` the IC50 (Beta-lactamase VIM-2; read-out: IC50) was > 250000 nM, the IC50 (GIM-1 protein; read-out: IC50) was 353 µM and the IC50 ([14]; read-out: IC50) was 81 µM. For the same compound, the inhibition [15] was 19%, the inhibition [16] was 3% and the inhibition (Klebsiella pneumoniae) was “inactive”.
